# Measurements: ChEMBL document CHEMBL1122242, “Phenylenebis(oxy)bis[2,2-dimethylpentanoic acid]s: agents that elevate high-density lipoproteins” (1983)
# How the values were obtained:
# Assay type in all cases: functional
# Rattus norvegicus [1] = assay: Hypolipidemic effects (low-density lipoprotein (LDL) cholesterol) in male rats; Compound was screening orally at 50 mg/Kg
# In short: (§1)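 Male rats, 10 per group, fed 7 days on chow with 10% fat (5.5% added peanut oil), 1.5% cholesterol and 0.1% cholic acid. Oral gavage on days 4-7 in 4% acacia, usually 50 mg/kg daily. Fasted overnight, killed day 8, atrial blood into EDTA. Plasma cholesterol, TG and HDL cholesterol (after MnCl2/heparin precipitation) by Autoanalyzer. % change vs controls, Student's t test.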
# Rattus norvegicus [2] = organism: Rattus norvegicus; assay: Hypolipidemic effects(plasma cholesterol) in male rats; in short: as §1
# Rattus norvegicus [3] = assay: Hypolipidemic effects (high-density lipoprotein (HDL) cholesterol) in male rats; Compound was screening orally at 50 mg/Kg; in short: as §1
# Rattus norvegicus [4] = organism: Rattus norvegicus; assay: Hypolipidemic effects(plasma TG) in male rats; in short: as §1
# Rattus norvegicus [5] = organism: Rattus norvegicus; assay: Hypolipidemic effects(liver weight) in male rats; in short: as §1
SMILES,Change (Rattus norvegicus [1]),Change (Rattus norvegicus [2]),Change (Rattus norvegicus [3]),Change (Rattus norvegicus [4]),Change (Rattus norvegicus [5])
COC(=O)C(C)(C)CCCOc1cc(OCCCC(C)(C)C(=O)OC)c(C(C)(C)C)cc1C(C)(C)C,0%,0%,0%,0%,0%
CC(C)(CCCOc1ccc(OCCCC(C)(C)C(=O)O)c(C(O)c2ccccc2)c1)C(=O)O (configuration not stated),-42%,-17%,410%,27%,16%
CC(C)(CCCOc1ccc(S(=O)(=O)CCCC(C)(C)C(=O)O)cc1)C(=O)O,-20%,0%,93%,0%,9%
COC(=O)C(C)(C)CCCOc1cc(OCCCC(C)(C)C(=O)OC)c(Cl)cc1Cl,0%,0%,0%,0%,0%
COC(=O)C(C)(C)CCCOc1cccc(OCCCC(C)(C)C(=O)OC)c1NC(C)=O,0%,0%,0%,0%,0%
CC(C)(CCCOc1ccc(-c2ccc(OCCCC(C)(C)C(=O)O)cc2)cc1)C(=O)O,–,-30%,138%,0%,15%
COC(=O)C(C)(C)CCCOc1cc(OCCCC(C)(C)C(=O)OC)cc(-c2ccccc2)c1,-42%,-41%,0%,0%,13%
COC(=O)C(C)(C)CCCOc1cc(C(C)(C)C)c(OCCCC(C)(C)C(=O)OC)cc1C(C)(C)C,–,0%,0%,-15%,0%
COC(=O)C(C)(C)CCCOc1ccc(OCCCC(C)(C)C(=O)OC)c(C#N)c1C#N,0%,0%,0%,0%,0%
CC(C)(CCCOc1ccc(S(=O)(=O)c2ccc(OCCCC(C)(C)C(=O)O)cc2)cc1)C(=O)O,0%,0%,26%,0%,10%
COC(=O)c1c(OCCCC(C)(C)C(=O)OC)cccc1OCCCC(C)(C)C(=O)OC,0%,0%,21%,0%,0%
CC(C)(CCCCOc1ccc(OCCCCC(C)(C)C(=O)O)c(-c2ccccc2)c1)C(=O)O,-53%,-49%,51%,0%,8%
CC(C)(CCCOc1ccc(Oc2ccc(OCCCC(C)(C)C(=O)O)cc2)cc1)C(=O)O,-36%,-35%,0%,0%,0%
COC(=O)C(C)(C)CCCOc1ccc(OCCCC(C)(C)C(=O)OC)c(/C=N/N=C(\N)S)c1,0%,0%,0%,0%,0%
CC(C)(CO)CCCOc1ccc(OCCCC(C)(C)CO)c(-c2ccccc2)c1,-36%,37%,1105%,0%,30%
CC(C)(CCCOc1cccc(OCCCC(C)(C)C(=O)O)c1)C(=O)O,–,-52%,294%,0%,17%
COC(=O)C(C)(C)CCCOc1ccc(Cl)c(OCCCC(C)(C)C(=O)OC)c1,80%,-42%,37%,0%,8%
C/C=C/c1cc(OCCCC(C)(C)C(=O)OC)ccc1OCCCC(C)(C)C(=O)OC,-66%,-39%,268%,-31%,29%
CC(C)(CCCOc1ccc(OCCCC(C)(C)C(=O)O)c(-c2ccc(Cl)cc2Cl)c1)C(=O)O,-54%,-45%,64%,-20%,0%
COC(=O)C(C)(C)CCCOc1ccc(OCCCC(C)(C)C(=O)OC)c(C=O)c1,-20%,0%,217%,0%,9%
CCC(O)c1cc(OCCCC(C)(C)C(=O)O)ccc1OCCCC(C)(C)C(=O)O (configuration not stated),-62%,0%,947%,0%,34%
COC(=O)C(C)(C)CCCOc1ccc(C=O)c(OCCCC(C)(C)C(=O)OC)c1,-30%,-18%,79%,0%,11%
COC(=O)C(C)(C)CCCOc1ccccc1OCCCC(C)(C)C(=O)OC,–,-40%,0%,-30%,0%

SMILES,Change (Rattus norvegicus [1]),Change (Rattus norvegicus [2]),Change (Rattus norvegicus [3]),Change (Rattus norvegicus [4]),Change (Rattus norvegicus [5])
CC(C)(CCCOc1ccc(OCCCC(C)(C)C(=O)O)c(Sc2ccccc2)c1)C(=O)O,-30%,32%,428%,44%,14%
CC(C)(CCCOc1ccc(OCCCC(C)(C)C(=O)O)c(-c2ccccc2Cl)c1)C(=O)O,-38%,0%,480%,38%,23%
COc1ccc(-c2cc(OCCCC(C)(C)C(=O)O)ccc2OCCCC(C)(C)C(=O)O)cc1,-38%,-30%,52%,-30%,0%
COC(=O)C(C)(C)CCCOc1ccc(C(=O)c2ccc(OCCCC(C)(C)C(=O)OC)cc2)cc1,0%,0%,0%,0%,0%
COC(=O)C(C)(C)CCCOc1ccc(OCCCC(C)(C)C(=O)OC)c(-c2nnco2)c1,-33%,-26%,31%,0%,11%
COC(=O)C(C)(C)CCCOc1cccc(OCCCC(C)(C)C(=O)OC)c1C,–,-37%,385%,-15%,33%
CC(C)(CCCOc1ccc(OCCCC(C)(C)C(=O)O)c([S+]([O-])c2ccccc2)c1)C(=O)O (configuration not stated),-58%,-27%,599%,-21%,16%
CC(C)(CCCOc1ccc(OCCCC(C)(C)C(=O)O)c(S(=O)(=O)c2ccccc2)c1)C(=O)O,-53%,-32%,303%,35%,10%
CC(C)(CCCOc1ccc(OCCCC(C)(C)C(=O)Oc2ccc(C(C)(C)C)cc2)cc1)C(=O)Oc1ccc(C(C)(C)C)cc1,0%,0%,0%,0%,0%
COC(=O)C(C)(C)CCCOc1cc(C)c(OCCCC(C)(C)C(=O)OC)cc1C,-64%,-30%,688%,27%,14%
CCCCCCCCCCCCc1ccc(OCCCC(C)(C)C(=O)O)cc1OCCCC(C)(C)C(=O)O,-12%,0%,0%,0%,0%
Cc1cc(OCCCC(C)(C)C(=O)O)c(C)c(C)c1OCCCC(C)(C)C(=O)O,–,-37%,165%,42%,21%
CC(C)(CCCOc1ccc(OCCCC(C)(C)C(=O)OCc2cccnc2)c(-c2ccccc2)c1)C(=O)OCc1cccnc1,0%,63%,594%,0%,19%
COC(=O)C(C)(C)CCCOc1cc(C)cc(OCCCC(C)(C)C(=O)OC)c1,–,-62%,262%,-53%,18%
CCOC(=O)C(C)(C)CCCOc1ccc(OCCCC(C)(C)C(=O)OCC)c(-c2ccccc2)c1,-18%,43%,536%,0%,20%
COC(=O)C(C)(C)CCCOc1ccc(C(C)(C)c2ccc(OCCCC(C)(C)C(=O)OC)cc2)cc1,0%,0%,0%,0%,0%
COC(=O)C(C)(C)CCCOc1ccc(OCCCC(C)(C)C(=O)OC)c(C2CCCCC2)c1,-54%,-49%,35%,-24%,6%
COC(=O)c1ccc(OCCCC(C)(C)C(=O)OC)cc1OCCCC(C)(C)C(=O)OC,0%,0%,0%,0%,0%
CC(C)(CCCOc1ccc(Sc2ccc(OCCCC(C)(C)C(=O)O)cc2)cc1)C(=O)O,–,-35%,0%,20%,0%
COC(=O)C(C)(C)CCCOc1cccc(OCCCC(C)(C)C(=O)OC)c1[N+](=O)[O-],-43%,-33%,109%,0%,5%
COC(=O)C(C)(C)CCCOc1ccc(OCCCC(C)(C)C(=O)OC)c(C(C)=O)c1,-39%,0%,381%,20%,21%
CC(=O)OCC(C)(C)CCCOc1ccc(OCCCC(C)(C)COC(C)=O)c(-c2ccccc2)c1,-36%,0%,602%,0%,19%
